Experimental data: ChEMBL document CHEMBL2176957, “Discovery of a novel noniminosugar acid α glucosidase chaperone series” (J Med Chem, 2012)
≈ marks a conversion by molar mass, not a printed value. Calls of active or inactive are those of the source. No cut-off for these calls is given here.

What was measured:
Caco-2 [1] = test: Permeability from apical to basolateral side of human Caco2 cells
[2] = target: T1, Lysosomal alpha-glucosidase (Homo sapiens, UniProt P10253); test: Increase in translocation of GAA to lysosomes in human wild type skin fibroblasts at 1 to 5 uM after 5 days by confocal laser-scanning microscopic analysis
Method in brief: (§1)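 Wild-type primary dermal fibroblasts or Pompe patient fibroblasts (F3248, F0833, F2845; low passage) treated with compound for 5 or 6 days. Fixed in 3% paraformaldehyde, permeabilized with 0.1% Triton X-100, blocked, stained with mouse anti-GAA (Alexa-488) and goat anti-cathepsin D (Alexa-555), DAPI counterstain. Confocal images taken at fixed laser settings; percentage of cells with lysosomal GAA co-localization scored.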

[3] = target: T1, Lysosomal alpha-glucosidase; test: Inhibition of wild type recombinant GAA preincubated for 5 mins measured after 45 mins using red-shifted dye by fluorescence assay; settings: read-out: IC50
[4] = target: T1, Lysosomal alpha-glucosidase; test: Increase in GAA activity in human wild type skin fibroblasts incubated for 5 days followed by 18 to 40 hrs wash out by fluorescence assay relative to vehicle-treated control
Method in brief: (§2)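 Fibroblasts seeded at 5,000 cells/well and treated 5 days, with media and compound renewed on day 3. Assayed directly or after PBS wash and 18 h or 40 h in compound-free medium. Cells were incubated 2 h at 37 °C in pH 4.0 citrate/phosphate buffer with 3 mM 4-MUG and acarbose, then stopped at pH 10. Background subtracted, normalized to vehicle (100%); triplicate, mean ±SD.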

[5] = target: T1, Lysosomal alpha-glucosidase; test: Inhibition of human recombinant GAA assessed as hydrolysis of bovine liver glycogen by Amplex red oxidase assay
Method in brief: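 Recombinant human GAA hydrolysing bovine liver glycogen as the native substrate. Released glucose was detected with an Amplex Red glucose oxidase coupled reaction, read as fluorescence on a plate reader.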

[6] = Inhibition of alpha-galactosidase
[7] = target: T1, Lysosomal alpha-glucosidase; test: Binding affinity at wild type recombinant GAA assessed as thermostabilization of protein at 50 uM incubated at 66 degC for 60 mins
Method in brief: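 GAA incubated at 66 °C for 60 min with compound at 50 μM, compared with room-temperature incubation. Residual enzymatic activity read out and expressed as the ratio of heated to room-temperature activity; DMSO controls run in duplicate.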

[8] = Aqueous solubility in PBS buffer
Liver = test: Half life in mouse liver microsomes
[9] = Cytotoxicity in human wild type skin fibroblasts assessed as cell viability at 1 to 5 uM after 5 days by confocal laser-scanning microscopic analysis; settings: skin fibroblast, 120 h
Method in brief: (§3)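 Primary wild-type dermal fibroblasts and patient-derived Pompe fibroblasts (passage 7) grown on chamber slides and exposed to compound for 5 or 6 days. Viability judged from the cultures examined by immunostaining and confocal microscopy.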

[10] = target: T1, Lysosomal alpha-glucosidase; test: Ratio of Kd for wild type recombinant NT-495 labelled GAA to IC50 for wild type recombinant GAA (unknown origin
Caco-2 [11] = test: Efflux ratio from basolateral to apical side to apical to basolateral side of human Caco2 cells; assay type: ADME, cell-based
[12] = target: T1, Lysosomal alpha-glucosidase; test: Increase in translocation of GAA to lysosomes in human F2845 cells at 1 to 5 uM after 5 days by confocal laser-scanning microscopic analysis; assay type: cell-based; method in brief: as §1
[13] = target: T1, Lysosomal alpha-glucosidase; test: Binding affinity at wild type recombinant GAA assessed as rise in melting temperature of protein using SYPRO Orange dye by fluorescence assay
Method in brief: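 Thermal shift of recombinant wild-type GAA (1 μM) with SYPRO Orange (5×) in 50 mM citrate buffer pH 5.0 with 100 mM KCl, 10 mM NaCl, 1 mM MgCl2. Six-point compound series, 0.82–200 μM final, 2% DMSO, DMSO controls. Heated 20 to 95 °C at 4.8 °C/s; fluorescence ex 498/em 580 nm; Tm calculated from the melt curve.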

[14] = target: T1, Lysosomal alpha-glucosidase; test: Increase in GAA activity in human F2845 cells incubated for 5 days followed by 18 to 40 hrs wash out by fluorescence assay relative to vehicle-treated control; assay type: cell-based; method in brief: as §2
Caco-2 [15] = test: Permeability from basolateral to apical side of human Caco2 cells
[16] = Cytotoxicity in human F2845 cells assessed as cell viability at 1 to 5 uM after 5 days confocal laser-scanning microscopic analysis; assay type: cell-based; settings: f2845, 120 h; method in brief: as §3
[17] = target: T1, Lysosomal alpha-glucosidase; test: Increase in GAA activity in human wild type skin fibroblasts incubated for 5 days by fluorescence assay relative to vehicle-treated control; method in brief: as §2
[18] = Cytotoxicity in human wild type skin fibroblasts at 10 to 20 uM after 6 days by confocal laser-scanning microscopic analysis; settings: skin fibroblast, 144 h; method in brief: as §3
[19] = target: T1, Lysosomal alpha-glucosidase; test: Inhibition of wild type recombinant GAA preincubated for 5 mins measured after 45 mins using blue-shifted dye by fluorescence assay; settings: read-out: IC50
[20] = target: T1, Lysosomal alpha-glucosidase; test: Increase in GAA activity in human F2845 cells incubated for 5 days by fluorescence assay relative to vehicle-treated control; assay type: cell-based; method in brief: as §2
[21] = target: T2, Lysosomal acid glucosylceramidase (Homo sapiens) (UniProt P04062); test: Inhibition of glucocerebrosidase
T2 sequence (whole entry): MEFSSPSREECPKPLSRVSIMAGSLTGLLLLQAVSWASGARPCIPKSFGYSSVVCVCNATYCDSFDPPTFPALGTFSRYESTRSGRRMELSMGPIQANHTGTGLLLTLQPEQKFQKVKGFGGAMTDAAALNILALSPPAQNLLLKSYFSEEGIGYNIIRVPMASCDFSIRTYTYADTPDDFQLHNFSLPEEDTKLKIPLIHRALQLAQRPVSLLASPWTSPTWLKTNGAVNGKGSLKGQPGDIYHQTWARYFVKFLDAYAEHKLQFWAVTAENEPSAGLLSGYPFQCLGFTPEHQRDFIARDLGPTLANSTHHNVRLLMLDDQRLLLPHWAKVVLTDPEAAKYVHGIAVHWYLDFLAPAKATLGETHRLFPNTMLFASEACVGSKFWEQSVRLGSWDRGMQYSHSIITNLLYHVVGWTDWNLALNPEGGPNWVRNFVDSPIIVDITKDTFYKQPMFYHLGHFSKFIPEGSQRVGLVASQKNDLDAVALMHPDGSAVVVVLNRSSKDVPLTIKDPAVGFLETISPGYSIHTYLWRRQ

[22] = Cytotoxicity in human F2845 cells at 10 to 20 uM after 6 days by confocal laser-scanning microscopic analysis; assay type: cell-based; settings: f2845, 144 h; method in brief: as §3

- Papp (Caco-2 [1]): 14.6 ×10⁻⁶ cm/s
- Activity [2]: inactive
- IC50 [3]: 940 nM
- Activity [4]: Active
- INH [5]: 330 nM
- inhibition [6]: Active
- Activity [7]: Active
- solubility [8]: 7.9 µM (≈ 3.16 µg/mL)
- t1/2 (Liver): > 1 h
- Ratio [10]: 20
- Ratio (Caco-2 [11]): 1.9
- Activity [12]: inactive
- Activity [13]: Active
- Activity [14]: Active
- Papp (Caco-2 [15]): 27.1 ×10⁻⁶ cm/s
- Activity [17]: Active
- IC50 [19]: 750 nM
- Activity [20]: Active
- inhibition [21]: Active
Compound: CC(=O)c1ccc(N2CCN(S(=O)(=O)c3ccc4c(c3)CC(=O)N4)CC2)cc1
- Activity [9]: Non-toxic
- Activity [16]: Non-toxic
- Activity [18]: Toxic
- Activity [22]: Toxic
